Compound activity (PubChem BioAssay)
Calb FLC = affects C. albicans growth with fluconazole. C. albicans CaCi-2 (fluconazole-resistant clinical isolate) + fluconazole, Alamar Blue growth, 48 h. AID 1979. 300,000 compounds, 0.57% hits. growth inhibition, % (concentration not given with the values);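 active = growth inhibition above about 58% in most replicates, limit read from the data, passing the limit was not always enough; inconclusive = exactly half the replicates above a set limit; inactive = most replicates below a set limit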;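 note: all wells also contain fluconazole at 8 µg/ml as a sub-toxic cotreatment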
H9c2 TAG inh = reduces triacylglycerol accumulation in H9c2 cells | AID 651582 | 230,000 compounds, 0.66% hits | Nile Red lipid (TAG) fluorescence; cells loaded with 200 µM oleic acid | inhibition, % at 12.5 µM;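 active = pattern-corrected inhibition of lipid staining of at least 50% with the nuclear-stain viability signal not falling by more than 50%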
Bfl-1 A1 inh = inhibitors of the anti-apoptotic protein A1, read as caspase activation; caspase activation, % (test concentration not listed); AID 2462; 330,000 compounds, 0.066% hits; MEF A1-2A-BIM cells, Caspase-Glo 3/7 luminescence, 3 h; percent of clofoctol response, vehicle zero;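 active = over half of replicate activation scores above 10%, or exactly half above 10 with the replicate mean above 10; inconclusive = replicate mean below 10 yet half the replicates above 10; inactive = over half of replicates below 10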
CSC inhib = cancer stem cell inhibition | cancer stem cell-like cells viability, luminescence | 300,000 compounds, 1.1% hits | inhibition, % at 7.5 µM; in the data active = inhibition above about 75%; inconclusive = no clear call, values can overlap the other calls; tested in HMLE shEcad cells
Beta apoptosis = beta cell apoptosis inhibition. INS-1E cytokine-induced death, ATP luminescence, 48 h; percent of positive-control rescue, neutral wells zero. protection from apoptosis, % (no concentration beside the values). 300,000 compounds, 0.8% hits;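 active = Every replicate reaches about 75%, or at least half do and their mean reaches it too, limit read from the data; inconclusive = At least half of replicates reach the limit but their mean does not; inactive = Under half of replicates reach the limit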;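 note: higher means more ATP so stronger rescue from cytokine killing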
T cruzi repl = blocks replication of Trypanosoma cruzi | 300,000 compounds, 1.4% hits | inhibition, % (concentration not given with the values) | AID 1885 | T. cruzi beta-gal in NIH3T3, luminescence, 90 h;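 active = mean inhibition across valid replicates above about 55%, limit read from the data; inconclusive = mean below that limit but half or more replicates reach it; inactive = mean below it, under half of replicates reach it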;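 note: signal also drops with host cell toxicity which is not excluded here; higher percent means less beta-gal luminescence so fewer parasites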
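Assay system: NIH/3T3 fibroblasts plus reporter T. cruzi. Amount: NIH/3T3 cells, 5,000 per well. Buffer or medium: DMEM, 2% fetal bovine serum. Doses: compound pinned at 50 nL/well, DMSO. Schedule: ≥90 h infection period, 3 h prior cell attachment. Signal: luminescent β-galactosidase signal after 60 min lysis. Read-out: parasite load inhibition, %.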
Hits are given with their value; - = inactive; ? = inconclusive; . = not tested or not shown; ! = not confirmed by another sample. Only some compounds are listed: those with a hit (about 3.1% of all), similar ones and a draw of the others.

SMILES | Calb FLC | H9c2 TAG inh | Bfl-1 A1 inh | CSC inhib | Beta apoptosis | T cruzi repl
CCCCc1ccc(-c2csc(/C(C#N)=C\c3ccc(C)o3)n2)cc1 | - | . | - | - | - | -
COCCCn1c(=N)c(C(N)=S)cc2c(=O)n3cccc(C)c3nc21 | - | - | - | - | - | 68.0
Cc1cccc(NC(=O)c2ccc(COc3ccc(Cl)cc3Cl)o2)n1 | - | - | - | 104 | - | -
CCOc1cc2[nH]c(=S)n(CCc3ccc(OC)c(OC)c3)c(=O)c2cc1OCC | - | . | - | - | - | -
Oc1ccc2ccccc2c1N=Nc1ccccn1 | - | - | - | 105 | 95 | 55
c1ccc(-c2ccc(OCCCNC3CCCC3)cc2)cc1 | - | . | - | - | . | 60
Cc1c(C(=O)NCc2ccc3c(c2)OCO3)oc2ccc(S(=O)(=O)N3CCC(C)CC3)cc12 | - | - | - | - | - | 56
NNc1nc(-c2ccccc2)cc(-c2ccccc2)n1 | - | - | - | 80.1 | - | -
N=c1c2c(n(Cc3cccc(Cl)c3)c3c1CCC3)CCCC2 | - | . | - | - | 94 | 58
CC(C)(C)c1ccc(NC(=O)COC(=O)C2CCCC2)cc1 | . | - | - | . | - | .
O=C(CCCOc1ccc(Cl)cc1Cl)N/N=C/c1ccccc1O | - | . | - | 168 | - | -
O=C(c1ccco1)N1CCN(C(=O)c2cc(-c3ccncc3)nc3ccc(Br)cc23)CC1 | - | - | - | - | - | 56.4
COCCN(C(=O)COC(=O)Cc1c[nH]c2ccccc12)c1c(N)n(Cc2ccccc2)c(=O)[nH]c1=O | - | - | - | - | - | -
CCc1ccn2cc(-c3ccc4c(c3)OCO4)nc2c1 | - | - | - | 77.8 | - | -
CCC(C)c1ccc(NC(=O)c2cccnc2)cc1 (stereo unspecified) | - | . | - | - | - | -
COc1ccc([C@H]2/C=C\CN(S(=O)(=O)c3ccc4ccccc4c3)[C@@H](C)C(=O)N2Cc2ccc(F)cc2)cc1 | - | - | - | - | - | 59
O=S(=O)(c1c(F)cccc1F)N(CCc1ccc(F)cc1)C[C@@H](O)COCc1ccccc1 | . | - | . | . | . | .
CCCCNC(=O)[C@H]1N2C(=O)c3c(ccc(OC)c3OC)C2SC1(C)C (stereo partly specified) | - | . | - | - | - | -
COc1ccc(/C=C/C(=O)c2ccc([N+](=O)[O-])o2)cc1OC | - | . | - | 78 | 112 | -
CSCCC(NC(=O)c1ccco1)C(=O)OCC(=O)N1c2ccccc2NC(=O)C1(C)C (stereo unspecified) | . | - | - | . | - | .
O=C(CSc1nnc(-c2ccc(Br)cc2)o1)Nc1cccc2ccccc12 | 85 | . | - | . | - | .
CCc1nnc(NC(=O)CSc2nnc(Cc3ccccc3)n2-c2ccccc2)s1 | - | - | - | - | - | -
Cc1ccc(CN=c2c([N+](=O)[O-])nn(-c3ccc(Cl)cc3)n2O)cc1 | - | - | - | - | - | -
COc1ccc(NC(=O)/C(C#N)=C\c2ccc(N3CCOCC3)o2)cc1 | 103 | - | - | - | - | -
COc1ccc2[nH]cc(C(=O)CN3CC(C)CC(C)C3)c2c1 (stereo unspecified) | - | . | - | - | - | -
SMILES | Calb FLC | H9c2 TAG inh | Bfl-1 A1 inh | CSC inhib | Beta apoptosis | T cruzi repl
CCc1ccc(NC(=O)NCC2CCN(Cc3cccc(Cl)c3)CC2)cc1 | - | . | - | - | - | -
COc1ccccc1-n1c(-c2ccccc2)c[n+]2c1CCc1ccccc1-2 | ? | - | - | - | 101 | 76!
O=C(c1ccc(CN2CCOCC2)cc1)N1CCN(c2cccc(Cl)c2)CC1 | - | - | - | - | - | ?
O=C(Nc1ccnn1C1CCN(Cc2cc(Cl)ccc2O)CC1)C1CC1 | - | . | - | - | - | -
N#Cc1ccc(NC(=O)Nc2ccc(Oc3ccc(NC(=O)Nc4ccc(C#N)cc4)cc3)cc2)cc1 | - | . | - | - | - | 61
COc1ccc(C(=O)OCC(=O)c2ccc[nH]2)cc1 | . | - | - | - | - | .
O=[N+]([O-])c1cc(S(=O)(=O)Nc2ccccc2)ccc1N1CCN(c2ccc(O)cc2)CC1 | - | . | - | 76.6 | - | -
CC(=O)Nc1nc(S(=O)(=O)c2ccc(C)cc2)c(Cl)s1 | - | - | - | . | - | -
Cc1ccc([C@H]2C[C@@H](n3cc(-c4ccc(F)cc4)nn3)[C@H](O)CN2C(=O)C2CCCCC2)cc1 | . | - | . | . | . | .
Cc1ccc(CN2CCN(Cc3ccc(-n4cccn4)cc3C)CC2CCO)cc1 (stereo unspecified) | - | - | - | - | - | 61.9
CCC(=O)c1ccc(OCC(=O)Nc2cccc(S(=O)(=O)N3CCCCCC3)c2)cc1 | . | - | . | . | . | .
CCCCOC(=O)NS(=O)(=O)c1sc(CC(C)C)cc1-c1ccc(Cn2c(CC)nc3c(C)cc(C)nc32)cc1 | . | . | - | 99.8 | - | .
CC(=O)C1=NN(c2ccccc2)C(c2cccs2)N1c1ccc(N(C)C)cc1 (stereo unspecified) | - | . | - | - | 103.1 | 54.5
CC(OC(=O)CCOc1ccccc1)C(=O)Nc1ccc(Cl)cn1 (stereo unspecified) | - | - | - | - | - | -
O=C(CCS(=O)(=O)c1ccccc1)Nc1ncc([N+](=O)[O-])s1 | 99 | . | - | - | - | -
COc1ccc(CC(N)c2csc(NC(=O)c3cc(C(C)(C)C)nn3Cc3ccccc3)n2)cc1 (stereo unspecified) | . | 111.5 | . | . | . | .
Cc1ccc(C)c(NC(=O)CSc2ncnc3nc[nH]c23)c1 | - | . | - | - | - | -
COCCN(C(=O)COC(=O)CNC(=O)c1ccc(C)cc1)c1c(N)n(Cc2ccccc2)c(=O)[nH]c1=O | . | - | . | . | . | .
CC1CCN(S(=O)(=O)N2CCC(C(=O)NCCc3ccccc3)CC2)CC1 | - | . | - | - | - | -
O=C1C2=C(NC(=S)NC2c2ccc(Cl)cc2)NC(c2ccc(Cl)cc2)N1c1ccc(Cl)cc1 (stereo unspecified) | - | - | - | 101.1 | - | 56.9
CN1CCN(S(=O)(=O)c2ccc(N3CCN(c4ccc(O)cc4)CC3)c([N+](=O)[O-])c2)CC1 | - | - | - | - | - | -
Cn1cccc1C1C=C(c2ccc(C(C)(C)C)cc2)Nc2ncnn21 (stereo unspecified) | - | . | - | - | 127.1 | -
Cc1nc(N2CCN(C)CC2)c2sc(=S)n(-c3ccccc3)c2n1 | - | - | - | - | - | -
COC(=O)C1=CN(Cc2ccc(OC)c(OC)c2)C=C(C(=O)OC)C1c1cccc(OC)c1OC | - | . | - | - | - | 61
Cn1nnnc1N=N/C(=N/Nc1ccccc1)c1ccccc1 | - | 72 | - | - | 126 | -
CCCCNc1c(-c2ccc(-c3ccc(OC)cc3)c(OC)c2)nc2ccccn12 | . | - | . | . | . | .
COc1ccc(C(CNC(=O)c2cccc(NS(=O)(=O)c3ccc(Br)cc3)c2)N(C)C)cc1 (stereo unspecified) | - | - | - | . | - | -
Cc1ccc2c(CN3CCOCC3)cc(=O)oc2c1C | - | . | - | - | - | -
COc1ccc(C[C@H]2CN3C(=NC[C@@H]3C(C)C)N2CCNC(=O)CCC2CCCCC2)cc1 | - | - | - | - | - | -
